The values that follow come from PubChem BioAssay.

Activity calls are given as the source filed them.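 Rule for the calls, unless noted: active = viability at or under a set limit in both replicates, limit being median viability minus 3 SD (cut at about 48% in these data, passing the limit was not always enough); inconclusive = at or under the limit in just one replicate; inactive = at or above the limit in both replicates.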

A short description of assay [1]: Her2 expression decrease, cell viability multiplex – SKBR3 breast tumor cells, AlphaScreen, ATP viability, primary screen (AID 461;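 active = Her2 level under about 52% in both replicate screens, with viability over 70% of control, limit read from the data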;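 for Her2 level: lower value means less Her2 protein in the cells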;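 for viability: percent of carrier control wells set as 100% viability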). The note with it: SKBR3 Her2 protein level, 18-24 h, measured here: SKBR3 viability, ATP luminescence, at 10 µM. On the technique in general: In Alpha technology, singlet oxygen from a donor bead excites a nearby acceptor bead.
In assay [2] the target is Receptor tyrosine-protein kinase erbB-2 (Homo sapiens) (UniProt P04626). The description is as above. The settings on record: 18-24 h, at 10 µM, stronger effect = lower value.
Assay [3] can be described thus: reduced viability of SK-BR-3 breast cancer cells – cell-based, 24 h, human, pilot screen (AID 572;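 active = viability at or below 10% of carrier control in both of two separate runs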;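 note: compound exposure lasted between 18 and 24 h rather than exactly 24 h; 100% = carrier-treated control wells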). The settings on record: SK-BR-3 viability, CellTiter-Glo luminescence, at 10 µM, stronger effect = lower value. In general terms: Cellular ATP, detected with luciferase, serves as a proxy for viable cell number.
A short description of assay [4]: HUVEC growth inhibition – cell-based, human, primary screen (AID 575;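 active = viability at or below 30% in both replicate assays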;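 note: 100% = median of untreated cell wells with 0.1% DMSO on each plate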). The note with it: HUVEC proliferation, CellTiter-Glo luminescence, 72 h; at 10 µM; stronger effect = lower value. In a few lines: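 Assay system: primary human umbilical vein endothelial cells / Buffer or medium: endothelial basal medium with 2% FBS plus growth supplements / Compound dosing: one dose, 10 µM final, 0.1% DMSO / Timing: 72 h treatment at 37 °C / Signal: CTG luminescence / Benchmarks: 32 DMSO-only cell-control wells (high), 32 MePR drug-control wells (low) per plate / Plate: collagen-coated 384-well format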

A short description of assay [5]: H69AR cell proliferation blockers – human, duplicate replicates, primary screen (AID 580).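 Note: 100% = mean luminescence of untreated wells and 0% = no signal.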 The settings on record: H69AR lung tumor cells viability, ATP luminescence, 72 h; at 10 µM; stronger effect = lower value.
Assay [6] in a line: MRP1 drug-resistance reversers in H69AR cells – cell-based, doxorubicin co-treatment, pilot screen (AID 601;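 active = viability loss from added drug above about 55%, and viability with drug at most 40%, in both replicates, limit read from the data, passing the limit was not always enough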). The settings on record: CellTiter-Glo, 72 h, at 10 µM; for differential viability (reversal): stronger effect = higher value.
A short description of assay [7]: yeast transport mutant growth inhibition pilot in 384-well plates, post-Golgi transport modulator project (AID 636; in the data active = inhibition above about 31%). The note with it: absorbance 615 nm, about 18 h, stronger effect = higher value.
Assay [8] is described as follows: growth suppression of yeast trafficking mutant, preliminary HTS, modulators of trafficking downstream of Golgi apparatus project, 1536-format plate, OD 615 nm (AID 637; in the data active = inhibition above about 30%). The settings on record: yeast transport mutant growth, absorbance 615 nm, 18 h; stronger effect = higher value.
[9] abbreviates: H69AR cells + 2 uM doxorubicin, measured here: viability with 2 uM doxorubicin, stronger effect = lower value.
Setting [10] is: H69AR cells, compound alone cytotoxicity.

In general, viability refers to a read-out of living cells in per cent, often relative to untreated cells. The term inhibition denotes the relative decrease from the control value, in per cent.

Sequence of Receptor tyrosine-protein kinase erbB-2 (Homo sapiens) (P04626 whole entry, looked up): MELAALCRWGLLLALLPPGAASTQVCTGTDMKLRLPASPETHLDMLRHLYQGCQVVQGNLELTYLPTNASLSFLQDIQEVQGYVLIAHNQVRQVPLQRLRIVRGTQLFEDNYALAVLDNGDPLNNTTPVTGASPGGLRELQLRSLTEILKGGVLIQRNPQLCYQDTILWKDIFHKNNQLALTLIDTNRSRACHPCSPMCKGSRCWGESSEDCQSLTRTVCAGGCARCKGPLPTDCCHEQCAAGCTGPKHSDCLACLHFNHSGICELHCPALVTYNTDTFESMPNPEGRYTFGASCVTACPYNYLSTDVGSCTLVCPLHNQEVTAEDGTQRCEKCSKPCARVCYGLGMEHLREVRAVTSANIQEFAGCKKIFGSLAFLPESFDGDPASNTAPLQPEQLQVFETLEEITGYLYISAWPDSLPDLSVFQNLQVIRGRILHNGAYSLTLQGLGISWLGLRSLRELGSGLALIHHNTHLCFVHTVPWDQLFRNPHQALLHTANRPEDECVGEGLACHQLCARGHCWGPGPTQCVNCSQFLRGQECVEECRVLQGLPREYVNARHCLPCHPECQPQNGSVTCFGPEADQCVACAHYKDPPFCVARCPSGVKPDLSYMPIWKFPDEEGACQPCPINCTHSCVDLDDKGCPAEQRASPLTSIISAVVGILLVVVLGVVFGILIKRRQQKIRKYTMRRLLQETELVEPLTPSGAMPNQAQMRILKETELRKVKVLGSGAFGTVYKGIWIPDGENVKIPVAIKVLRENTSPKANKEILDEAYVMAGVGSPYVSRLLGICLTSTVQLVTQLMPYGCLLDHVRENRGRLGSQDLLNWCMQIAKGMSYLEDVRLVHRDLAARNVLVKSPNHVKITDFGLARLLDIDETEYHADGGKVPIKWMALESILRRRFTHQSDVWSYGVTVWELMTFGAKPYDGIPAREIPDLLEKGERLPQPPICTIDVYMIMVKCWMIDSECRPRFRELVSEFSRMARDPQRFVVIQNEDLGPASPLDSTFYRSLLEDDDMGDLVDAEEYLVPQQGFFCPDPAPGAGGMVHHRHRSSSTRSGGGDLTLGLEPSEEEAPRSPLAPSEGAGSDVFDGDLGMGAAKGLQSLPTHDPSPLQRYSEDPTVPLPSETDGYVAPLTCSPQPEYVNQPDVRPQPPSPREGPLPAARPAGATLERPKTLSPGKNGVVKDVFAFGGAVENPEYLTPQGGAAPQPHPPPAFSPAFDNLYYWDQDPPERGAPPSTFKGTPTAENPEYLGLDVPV

Consider `COc1cccc(OCCn2ccnc2)c1`, for which the viability was 90.5% in assay [1]; 90.5% (inactive) in assay [3]; 89.6% (inactive) in assay [4]; 89.4% (inactive) in assay [5]; 93.1% in assay [6] (setting [9]); 89.4% in assay [6] (setting [10]). In assay [2], the Her2 level is 104% (inactive). Further, in assay [6] (H69AR cells + 2 uM doxorubicin), the differential viability (reversal) is -3.7% (inactive). Also, the values for the inhibition in assay [7] and in assay [8] were -4.93% (inactive) and -9.21% (inactive), respectively.

Consider `CCCCOc1ccc(-c2ncc(C(=O)OCC)c(N)n2)cc1`, for which the viability is 89.5% in assay [1]; 89.5% (inactive) in assay [3]; 103% (inactive) in assay [4]; 90% (inactive) in assay [5]; 81.5% in assay [6] (setting [9]); 90% in assay [6] (setting [10]). For the same compound, the Her2 level in assay [2] is 88% (inactive). Further, in assay [6] (H69AR cells + 2 uM doxorubicin), the differential viability (reversal) is 8.43% (inactive). Besides, the inhibition in assay [7] is -6.8% (inactive); in assay [8], -6.03% (inactive).

With `CC(C)CC(=O)N1CCN(S(=O)(=O)c2ccc(F)cc2)CC1`, the viability was 86.5% in assay [1]; 86.5% (inactive) in assay [3]; 86.5% (inactive) in assay [4]; 94.9% (inactive) in assay [5]; 85.8% in assay [6] (setting [9]); 94.9% in assay [6] (setting [10]). Moreover, the Her2 level in assay [2] was 102% (inactive). In assay [6] (H69AR cells + 2 uM doxorubicin), the differential viability (reversal) is 9.04% (inactive). The inhibition in assay [7] was 2.56% (inactive); in assay [8], 27% (inactive).

Regarding `Cc1ccccc1Cn1ccc(NC(=O)c2cnn3c(C(F)(F)F)cc(-c4ccco4)nc23)n1`, the viability in assay [1] is 76.5%; in assay [3], 76.5% (inactive); in assay [4], 62.3% (inactive); in assay [5] it was 60.4% (inactive); in assay [6] (setting [9]), 35.3%; in assay [6] (setting [10]), 60.4%. For the same compound, the Her2 level in assay [2] is 81% (inactive). For the same compound, the differential viability (reversal) in assay [6] (H69AR cells + 2 uM doxorubicin) is 25.2% (inactive). Besides, the inhibition in assay [7] is -4.13% (inactive); in assay [8] it was 5.9% (inactive).

As for `CC(C)C(c1nnnn1C1CCCC1)N1CCN(C(=O)c2ccco2)CC1` (stereo not given), the viability is 114% in assay [1]; 114% (inactive) in assay [3]; 82.1% (inactive) in assay [4]; 88.8% (inactive) in assay [5]; 72.9% in assay [6] (setting [9]); 88.8% in assay [6] (setting [10]). Also, in assay [2], the Her2 level was 96% (inactive). Moreover, the differential viability (reversal) in assay [6] (H69AR cells + 2 uM doxorubicin) was 15.8% (inactive). Moreover, the inhibition is -1.82% (inactive) in assay [7] and -11.8% (inactive) in assay [8].

With `Cc1c(C#N)c(N)c(C(=O)c2ccccc2)n1Cc1ccccc1`, the viability was 83.5% in assay [1]; 83.5% (inactive) in assay [3]; 97.3% (inactive) in assay [4]; 87.4% (inactive) in assay [5]; 87.3% in assay [6] (setting [9]); 87.4% in assay [6] (setting [10]). Moreover, the Her2 level in assay [2] was 122% (inactive). Besides, in assay [6] (H69AR cells + 2 uM doxorubicin), the differential viability (reversal) was 0.08% (inactive). The results for the inhibition in assay [7] and in assay [8] were -7.57% (inactive) and -16.4% (inactive), respectively.

Regarding `Cc1ccc(C2CC(c3cccc(Br)c3)Nc3nnnn32)cc1` (stereo not given), the viability in assay [1] is 92.5%; in assay [3], 92.5% (inactive); in assay [4], 56.7% (inactive); in assay [5], 91.7% (inactive); in assay [6] (setting [9]), 85%; in assay [6] (setting [10]), 91.7%. Besides, the Her2 level in assay [2] is 79.5% (inactive). The differential viability (reversal) in assay [6] (H69AR cells + 2 uM doxorubicin) is 6.65% (inactive). The values for the inhibition in assay [7] and in assay [8] were -2.11% (inactive) and 0.16% (inactive), respectively.

Regarding `COc1ccc(NC(=O)c2oc3ccc(S(=O)(=O)N4CCC5(CC4)OCCO5)cc3c2C)cc1`, the viability was 87.5% in assay [1]; 87.5% (inactive) in assay [3]; 39.4% (inactive) in assay [4]; 37.5% (active) in assay [5]; 42.8% in assay [6] (setting [9]); 37.5% in assay [6] (setting [10]). Also, the Her2 level in assay [2] was 90.5% (inactive). The differential viability (reversal) in assay [6] (H69AR cells + 2 uM doxorubicin) is -5.32% (inactive). For the same compound, the results for the inhibition in assay [7] and in assay [8] were 1.17% (inactive) and -14.8% (inactive), respectively.

For the compound `O=C(CSc1ncnc2ccccc12)N1CCN(c2ccccc2)CC1`, the viability in assay [1] is 102%; in assay [3], 102% (inactive); in assay [4], 94.1% (inactive); in assay [5], 82.7% (inactive); in assay [6] (setting [9]), 78.1%; in assay [6] (setting [10]), 82.7%. Moreover, in assay [2], the Her2 level is 92.5% (inactive). The differential viability (reversal) in assay [6] (H69AR cells + 2 uM doxorubicin) was 4.57% (inactive). For the same compound, the inhibition in assay [7] was -1.05% (inactive); in assay [8], -8.73% (inactive).

On to `Nn1cc(-c2ccccc2)nc1SCC(=O)N1CCN(S(=O)(=O)c2ccccc2)CC1`, for which the viability in assay [1] was 77%; in assay [3], 77% (inactive); in assay [4], 90.5% (inactive); in assay [5] it was 101% (inactive); in assay [6] (setting [9]), 102%; in assay [6] (setting [10]) it was 101%. In addition, the Her2 level in assay [2] is 96% (inactive). The differential viability (reversal) in assay [6] (H69AR cells + 2 uM doxorubicin) is -0.4% (inactive). Besides, the values for the inhibition in assay [7] and in assay [8] were 0.91% (inactive) and -6.56% (inactive), respectively.

As for `C=CCNC(=O)CNS(=O)(=O)c1ccc(F)cc1`, the viability is 87% in assay [1]; 87% (inactive) in assay [3]; 92.5% (inactive) in assay [4]; 95.4% (inactive) in assay [5]; 93.6% in assay [6] (setting [9]); 95.4% in assay [6] (setting [10]). Also, in assay [2], the Her2 level was 95.5% (inactive). The differential viability (reversal) in assay [6] (H69AR cells + 2 uM doxorubicin) is 1.88% (inactive). Further, the inhibition in assay [7] was -1.45% (inactive); in assay [8] it was 0% (inactive).

Take `CCN(CC)c1nc2cc(OC)ccc2cc1C#N`: the viability was 104% in assay [1]; 104% (inactive) in assay [3]; 86.1% (inactive) in assay [4]; 68.2% (inactive) in assay [5]; 82.3% in assay [6] (setting [9]); 68.2% in assay [6] (setting [10]). Also, the Her2 level in assay [2] was 80.5% (inactive). Besides, in assay [6] (H69AR cells + 2 uM doxorubicin), the differential viability (reversal) was -14.1% (inactive). The inhibition in assay [7] is -2.86% (inactive); in assay [8], -5.24% (inactive).

On to `Clc1ccccc1OCCCCn1ccnc1`, for which the viability is 95% in assay [1]; 95% (inactive) in assay [3]; 95.9% (inactive) in assay [4]; 83.7% (inactive) in assay [5]; 72.3% in assay [6] (setting [9]); 83.7% in assay [6] (setting [10]). In addition, the Her2 level in assay [2] is 114% (inactive). In addition, the differential viability (reversal) in assay [6] (H69AR cells + 2 uM doxorubicin) is 11.4% (inactive). The values for the inhibition in assay [7] and in assay [8] were 2.34% (inactive) and -4.33% (inactive), respectively.

In the case of `Cc1ccccc1NS(=O)(=O)c1cc(C(=O)N2CCCC2)ccc1C`, the viability was 108% in assay [1]; 108% (inactive) in assay [3]; 82.9% (inactive) in assay [4]; 84.2% (inactive) in assay [5]; 88.4% in assay [6] (setting [9]); 84.2% in assay [6] (setting [10]). Moreover, in assay [2], the Her2 level is 91.5% (inactive). In addition, the differential viability (reversal) in assay [6] (H69AR cells + 2 uM doxorubicin) is -4.14% (inactive). Besides, the inhibition in assay [7] is -5.14% (inactive); in assay [8], -8.25% (inactive).

Turning to `Cc1cccc(C)c1NC(=O)c1cc(S(=O)(=O)N2CCOCC2)ccc1F`, the viability in assay [1] was 88.5%; in assay [3], 88.5% (inactive); in assay [4] it was 102% (inactive); in assay [5] it was 89.9% (inactive); in assay [6] (setting [9]) it was 89.2%; in assay [6] (setting [10]), 89.9%. Besides, the Her2 level in assay [2] is 78.5% (inactive). In addition, the differential viability (reversal) in assay [6] (H69AR cells + 2 uM doxorubicin) was 0.745% (inactive). For the same compound, the inhibition was -5.53% (inactive) in assay [7] and -9.17% (inactive) in assay [8].

For `CCn1ncc(C2=NOC(C(=O)N3CCC(C(N)=O)CC3)C2)c1C` (stereo not given), the viability in assay [1] was 104%; in assay [3], 104% (inactive); in assay [4], 98.6% (inactive); in assay [5] it was 101% (inactive); in assay [6] (setting [9]), 103%; in assay [6] (setting [10]), 101%. The Her2 level in assay [2] was 106% (inactive). Also, the differential viability (reversal) in assay [6] (H69AR cells + 2 uM doxorubicin) was -2.31% (inactive). The inhibition was -1.05% (inactive) in assay [7] and 15.2% (inactive) in assay [8].
